Activity calls are given as the source filed them. No cut-off for these calls is given here.
Experiments:
[1] = tested on: Trypanosoma brucei rhodesiense; test: Antitrypanosomal activity against Trypanosoma brucei rhodesiense STIB900 infected in NMRI mouse assessed as mouse survival at 20 mg/kg, ip administered on day 3 post infection for 4 days measured up to 60 days; assay type: functional; conditions: route intraperitoneal
[2] = tested on: Trypanosoma brucei rhodesiense; test: Antitrypanosomal activity against Trypanosoma brucei rhodesiense STIB900 infected in NMRI mouse assessed as mouse survival at 5 mg/kg, ip administered on day 3 post infection for 4 days measured up to 60 days; assay type: functional; conditions: route intraperitoneal
[3] = tested on: L6; test: Cytotoxicity against rat L6 cells assessed as cell viability after 70 hrs by Alamar blue assay; assay type: cell-based; conditions: L6, 70 h
[4] = tested on: Plasmodium falciparum; test: Antiplasmodial activity against Plasmodium falciparum K1 assessed as [3H]-hypoxanthine incorporation after 48 hrs by liquid scintillation counting analysis; assay type: functional, organism-based
[5] = tested on: Liver; test: Half life in Swiss Webster mouse liver S9 fraction by UV-HPLC analysis; assay type: ADME, subcellular
[6] = tested on: Trypanosoma brucei rhodesiense; test: Antitrypanosomal activity against Trypanosoma brucei rhodesiense STIB900 assessed as parasite growth inhibition after 70 hrs by Alamar blue assay; assay type: functional, organism-based; conditions: STIB900, 70 h
[7] = tested on: Trypanosoma brucei rhodesiense; test: Antitrypanosomal activity against Trypanosoma brucei rhodesiense STIB900 infected in NMRI mouse assessed as cured animal at 5 mg/kg, ip administered on day 3 post infection for 4 days measured up to 60 days; assay type: functional, organism-based; parameters: dose 5 mg/kg
In short: (§1)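 Acute-stage mouse model: compound dosed daily for 4 days. A cure is a mouse surviving parasite-free for 60 days. Average days of survival also recorded.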

[8] = tested on: Liver; test: Half life in mouse liver microsomes by UV-HPLC analysis; assay type: ADME, Microsome
In short: (§2)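 Substrate at 10 μM with 0.5 mg/ml pooled human or mouse liver microsomes, 0.5% DMSO, in 100 mM phosphate pH 7.4 with 3.3 mM MgCl2. After 5-min pre-equilibration at 37°C, 1 mM β-NADPH is added; triplicates.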

[9] = tested on: Liver microsomes; test: Half life in human liver microsomes by UV-HPLC analysis; assay type: ADME, Microsome; in short: as §2
[10] = tested on: Trypanosoma brucei brucei; test: Antitrypanosomal activity against Trypanosoma brucei brucei GVR35 infected in NMRI mouse assessed as mouse survival at 100 mg/kg, po administered on day 21 post infection for 5 days measured up to 180 days; assay type: functional
In short: (§3)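 Oral dosing in the T. b. brucei GVR35 second-stage (CNS) mouse model, daily for 5 or 10 days. Cure means survival for more than 180 days after infection with no parasitemia relapse. Mean survival days are computed across mice with and without relapse.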

[11] = tested on: Trypanosoma brucei brucei; test: Antitrypanosomal activity against Trypanosoma brucei brucei GVR35 infected in NMRI mouse assessed as cured animal at 100 mg/kg, po administered on day 21 post infection for 5 days measured up to 180 days; assay type: functional, organism-based; parameters: dose 100 mg/kg
In short: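 Second-stage CNS model, oral dosing. A cure is survival beyond 180 days after infection without parasitemia relapse. Mean survival days are computed from mice with and without relapse. Reference diamidine control given once at 40 mg/kg ip.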

[12] = tested on: Trypanosoma brucei rhodesiense; test: Antitrypanosomal activity against Trypanosoma brucei rhodesiense STIB900 infected in NMRI mouse assessed as cured animal at 100 mg/kg, ip administered on day 3 post infection for 4 days measured up to 60 days; assay type: functional, organism-based; parameters: dose 100 mg/kg; in short: as §1
[13] = tested on: Trypanosoma brucei rhodesiense; test: Antitrypanosomal activity against Trypanosoma brucei rhodesiense STIB900 infected in NMRI mouse assessed as mouse survival at 100 mg/kg, ip administered on day 3 post infection for 4 days measured up to 60 days; assay type: functional; conditions: route intraperitoneal
[14] = tested on: Trypanosoma brucei rhodesiense; test: Antitrypanosomal activity against Trypanosoma brucei rhodesiense STIB900 infected in NMRI mouse assessed as cured animal at 20 mg/kg, ip administered on day 3 post infection for 4 days measured up to 60 days; assay type: functional, organism-based; parameters: dose 20 mg/kg; in short: as §1
[15] = tested on: Plasmodium falciparum; test: Potency index, ratio of pentamidine IC50 to compound IC50 for Plasmodium falciparum K1; assay type: functional
[16] = tested on: Trypanosoma brucei rhodesiense; test: Antitrypanosomal activity against Trypanosoma brucei rhodesiense STIB900 infected in NMRI mouse assessed as cured animal at 10 mg/kg, ip administered on day 3 post infection for 4 days measured up to 60 days; assay type: functional, organism-based; parameters: dose 10 mg/kg; in short: as §1
[17] = tested on: Trypanosoma brucei brucei; test: Antitrypanosomal activity against Trypanosoma brucei brucei GVR35 infected in NMRI mouse assessed as mouse survival at 100 mg/kg, po administered on day 21 post infection for 10 days measured up to 180 days; assay type: functional; in short: as §3

Structure (SMILES) | Survival [2] | IC50 [3] | IC50 [4] | IC50 [6] | other results
N=C(N)c1ccc(-c2ccc(-c3ccc(C(=N)N)cc3)o2)cc1 [FURAMIDINE] | >46 days |  |  |  | Survival [1]: >57.75 days
N/C(=N\O)c1ccc(-c2cncc(-c3ccc(/C(N)=N/O)cn3)n2)nc1 |  | > 196 µM | 7.01 µM | 90.6 µM | t1/2 [5]: 20 min
N=C(N)c1ccc(-c2cncc(-c3ccc(C(=N)N)nc3)n2)cc1 | >60 days | 34.1 µM | 0.01 µM | 0.006 µM | 
N=C(N)c1ccc(-c2cncc(-c3ccc(C(=N)N)cc3F)n2)c(F)c1 | >41 days | 29.8 µM |  | 0.027 µM | Activity [7]: inactive
CO/N=C(\N)c1ccc(-c2cncc(-c3ccc(/C(N)=N\OC)nc3)n2)cn1 |  | > 212 µM | 0.328 µM | 7.87 µM | t1/2 [8]: 59 min; t1/2 [9]: 14 min
N/C(=N\O)c1ccc(-c2cncc(-c3ccc(/C(N)=N\O)nc3)n2)cn1 |  | > 190 µM | 0.785 µM | 95.4 µM | MSD [10]: 95.2 days; t1/2 [5]: 51 min; Activity [11]: inactive
N=C(N)c1ccc(-c2cncc(-c3ccc(C(=N)N)cn3)n2)cc1 | >60 days | 117 µM | 0.052 µM | 0.014 µM | Activity [7]: Active
N=C(NO)c1ccc(-c2ccc(-c3ccc(/C(N)=N\O)cc3)o2)cc1 |  |  |  |  | t1/2 [5]: 29 min; Activity [12]: inactive; Survival [13]: 50 days
Cc1cc(C(=N)N)ccc1-c1cncc(-c2ccc(C(=N)N)cc2C)n1 |  | 117 µM | 0.323 µM | 0.462 µM | 
CO/N=C(\N)c1ccc(-c2cncc(-c3ccc(/C(N)=N\OC)cn3)n2)nc1 |  | 20.1 µM | 7.39 µM | 120 µM | MSD [10]: 67.2 days; t1/2 [8]: 200 min; t1/2 [9]: 70 min; Activity [11]: inactive
N=C(N)c1ccc(-c2ccc(-c3ccc(C(=N)N)cn3)o2)cc1 | >54.5 days |  |  |  | Survival [1]: >60 days; Activity [14]: Active
CO/N=C(\N)c1ccc(-c2cncc(-c3ccc(/C(N)=N\OC)cc3)n2)nc1 |  | > 180 µM | 5.6 µM | 25.3 µM | t1/2 [8]: 210 min; t1/2 [9]: 7.6 min
N/C(=N\O)c1ccc(-c2cncc(-c3ccc(/C(N)=N/O)nc3)n2)cc1 |  | 5 µM | 0.453 µM | 10.8 µM | t1/2 [5]: 36 min
CO/N=C(\N)c1ccc(-c2ccc(-c3ccc(/C(N)=N/OC)cn3)o2)nc1 |  |  |  |  | MSD [10]: >180 days; Activity [11]: Active
N=C(N)c1ccc(-c2cncc(-c3ccc(C(=N)N)cc3)n2)cc1 | >53.5 days | 80.8 µM | 0.01 µM | 0.0058 µM | Ratio IC50 [15]: 5
N/C(=N\O)c1ccc(-c2cncc(-c3ccc(/C(N)=N/O)cn3)n2)cc1 |  | 24.6 µM | 8.4 µM | 7.78 µM | t1/2 [5]: 30 min
CONC(=N)c1ccc(-c2ccc(-c3ccc(C(=N)NOC)cc3)o2)cc1 [PAFURAMIDINE] |  |  |  |  | MSD [10]: >167.8 days; t1/2 [8]: 150 min; t1/2 [9]: 6.8 min; Activity [16]: Active
CO/N=C(\N)c1ccc(-c2cncc(-c3ccc(/C(N)=N\OC)cc3)n2)cn1 |  | > 185 µM | 0.453 µM | 194 µM | t1/2 [8]: 35 min; t1/2 [9]: 6.5 min
N=C(N)c1ccc(-c2cncc(-c3ccc(C(=N)N)nc3)n2)cn1 | >36.5 days | 24.4 µM | 0.085 µM | 0.0048 µM | 
N/C(=N\O)c1ccc(-c2cncc(-c3ccc(/C(N)=N/O)cc3)n2)cc1 |  | 2.9 µM | 0.87 µM | 7.95 µM | MSD [10]: 69 days; t1/2 [5]: 1.9 min; Activity [16]: inactive; Activity [11]: inactive
N=C(N)c1ccc(-c2cnc(-c3ccc(C(=N)N)cc3)cn2)cc1 | 36.5 days |  |  |  | Activity [7]: inactive
N=C(N)c1ccc(-c2cncc(-c3ccc(C(=N)N)cn3)n2)nc1 | >53.75 days | 139 µM | 0.031 µM | 0.037 µM | 
CO/N=C(\N)c1ccc(-c2cncc(-c3ccc(/C(N)=N\OC)cc3)n2)cc1 |  | 58.7 µM | 0.41 µM | 18.9 µM | MSD [10]: >173.8 days; t1/2 [8]: 26 min; t1/2 [9]: 8.6 min; MSD [17]: >180 days
CO/N=C(\N)c1ccc(-c2ccc(-c3ccc(/C(N)=N/OC)cn3)o2)cc1 |  |  |  |  | MSD [10]: >180 days; Activity [11]: Active
N=C(N)c1ccc(-c2ccc(-c3ccc(C(=N)N)cn3)o2)nc1 | >49.5 days | 83 µM |  |  | Survival [1]: >60 days; Activity [14]: Active

— ChEMBL document CHEMBL2440077, “Synthesis and antiprotozoal activity of dicationic 2,6-diphenylpyrazines and aza-analogues” (Bioorg Med Chem, 2013)
